Results reported in PubChem BioAssay AID588484 (The Scripps Research Institute Molecular Screening Center, 2011).
The source made the active and inactive calls.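 Rule for the calls: active = IC50 of 1 µM or lower against any of the four tested PAD enzyme isoforms; inactive = the rest, IC50 above 1 µM everywhere.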

Assays:
Assay in all cases: PAD1-4 inhibitor IC50 determination, late-stage follow-up, selectivity assay for PAD4 inhibitor project, biochemical, colorimetric, BAEE substrate, recombinant PAD1-4 (AID 588484)
[1] = biological target: Protein-arginine deiminase type-1 (Homo sapiens) (UniProt Q9ULC6); conditions: recombinant PAD1-4, BAEE citrullination, colorimetric absorbance; PAD1
Protein-arginine deiminase type-1 (Homo sapiens), sequence (Q9ULC6 whole entry, looked up): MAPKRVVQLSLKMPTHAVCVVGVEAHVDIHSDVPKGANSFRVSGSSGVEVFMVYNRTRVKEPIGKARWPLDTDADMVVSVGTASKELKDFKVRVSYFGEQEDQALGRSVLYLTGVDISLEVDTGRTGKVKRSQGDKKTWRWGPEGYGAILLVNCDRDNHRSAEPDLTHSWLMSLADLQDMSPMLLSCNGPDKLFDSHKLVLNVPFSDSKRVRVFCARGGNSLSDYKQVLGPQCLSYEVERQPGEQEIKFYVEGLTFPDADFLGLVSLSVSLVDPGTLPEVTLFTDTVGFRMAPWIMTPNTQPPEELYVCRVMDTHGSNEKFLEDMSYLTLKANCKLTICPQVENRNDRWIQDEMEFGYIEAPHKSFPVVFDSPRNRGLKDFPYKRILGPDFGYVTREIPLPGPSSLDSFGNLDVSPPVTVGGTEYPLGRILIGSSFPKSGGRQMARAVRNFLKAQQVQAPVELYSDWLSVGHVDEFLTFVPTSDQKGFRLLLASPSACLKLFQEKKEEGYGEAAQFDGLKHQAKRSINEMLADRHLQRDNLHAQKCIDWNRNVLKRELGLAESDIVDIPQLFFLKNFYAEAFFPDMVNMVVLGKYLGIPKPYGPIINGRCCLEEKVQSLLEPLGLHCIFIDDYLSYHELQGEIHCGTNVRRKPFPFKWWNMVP
Summary of the method: (§1)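 Reagent – 10 mM BAEE substrate · Material – recombinant PAD2, PAD3 or PAD4 enzyme, each assayed separately · Schedule – 15 min pre-incubation (37 °C), 15 min reaction · Technique – colorimetric citrulline measurement by absorbance at 540 nm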

[2] = biological target: Protein-arginine deiminase type-2 (Homo sapiens) (UniProt Q9Y2J8); conditions: recombinant PAD1-4, BAEE citrullination, colorimetric absorbance; PAD2
Protein-arginine deiminase type-2 (Homo sapiens), sequence (Q9Y2J8 whole entry, looked up): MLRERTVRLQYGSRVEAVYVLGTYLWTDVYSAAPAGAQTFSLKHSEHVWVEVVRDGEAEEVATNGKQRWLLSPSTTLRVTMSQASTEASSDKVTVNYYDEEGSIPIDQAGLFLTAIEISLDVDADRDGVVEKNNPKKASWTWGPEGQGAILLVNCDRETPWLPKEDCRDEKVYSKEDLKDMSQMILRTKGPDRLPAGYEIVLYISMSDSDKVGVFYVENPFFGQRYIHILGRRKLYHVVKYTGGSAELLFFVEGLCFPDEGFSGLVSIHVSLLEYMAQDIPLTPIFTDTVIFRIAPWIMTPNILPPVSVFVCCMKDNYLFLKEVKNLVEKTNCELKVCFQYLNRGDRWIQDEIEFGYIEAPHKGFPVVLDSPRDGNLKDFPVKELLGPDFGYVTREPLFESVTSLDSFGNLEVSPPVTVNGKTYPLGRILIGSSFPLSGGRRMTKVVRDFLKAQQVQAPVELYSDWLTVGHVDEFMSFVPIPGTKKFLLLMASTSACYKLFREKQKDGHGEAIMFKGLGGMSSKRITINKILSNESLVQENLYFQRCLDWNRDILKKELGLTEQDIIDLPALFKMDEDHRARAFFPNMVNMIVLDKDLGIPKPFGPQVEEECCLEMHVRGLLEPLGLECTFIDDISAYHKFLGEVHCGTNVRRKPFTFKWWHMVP
Summary of the method: as §1

[3] = biological target: Protein-arginine deiminase type-3 (Homo sapiens) (UniProt Q9ULW8); conditions: recombinant PAD1-4, BAEE citrullination, colorimetric absorbance; PAD3
Protein-arginine deiminase type-3 (Homo sapiens), sequence (Q9ULW8 whole entry, looked up): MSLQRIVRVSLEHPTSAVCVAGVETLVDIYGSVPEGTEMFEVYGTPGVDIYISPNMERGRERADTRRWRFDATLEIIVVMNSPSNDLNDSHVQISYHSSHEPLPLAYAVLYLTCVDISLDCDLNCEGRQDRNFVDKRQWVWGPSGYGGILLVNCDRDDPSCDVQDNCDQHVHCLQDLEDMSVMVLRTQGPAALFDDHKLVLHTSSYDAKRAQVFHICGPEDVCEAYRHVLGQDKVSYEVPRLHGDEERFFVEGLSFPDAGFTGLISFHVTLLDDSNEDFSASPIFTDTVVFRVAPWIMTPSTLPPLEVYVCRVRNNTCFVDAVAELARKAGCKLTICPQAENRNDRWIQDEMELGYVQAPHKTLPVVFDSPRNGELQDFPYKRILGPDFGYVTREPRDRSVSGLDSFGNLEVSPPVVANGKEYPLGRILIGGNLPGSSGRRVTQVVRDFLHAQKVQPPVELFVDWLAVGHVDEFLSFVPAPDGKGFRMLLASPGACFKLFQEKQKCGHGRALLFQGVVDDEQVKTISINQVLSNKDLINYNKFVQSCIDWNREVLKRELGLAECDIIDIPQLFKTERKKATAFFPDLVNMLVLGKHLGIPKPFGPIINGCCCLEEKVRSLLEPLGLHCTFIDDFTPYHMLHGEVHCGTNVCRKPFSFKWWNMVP
Summary of the method: as §1

[4] = biological target: Protein-arginine deiminase type-4 (Homo sapiens) (UniProt Q9UM07); conditions: recombinant PAD1-4, BAEE citrullination, colorimetric absorbance; PAD4
Protein-arginine deiminase type-4 (Homo sapiens), sequence (Q9UM07 whole entry, looked up): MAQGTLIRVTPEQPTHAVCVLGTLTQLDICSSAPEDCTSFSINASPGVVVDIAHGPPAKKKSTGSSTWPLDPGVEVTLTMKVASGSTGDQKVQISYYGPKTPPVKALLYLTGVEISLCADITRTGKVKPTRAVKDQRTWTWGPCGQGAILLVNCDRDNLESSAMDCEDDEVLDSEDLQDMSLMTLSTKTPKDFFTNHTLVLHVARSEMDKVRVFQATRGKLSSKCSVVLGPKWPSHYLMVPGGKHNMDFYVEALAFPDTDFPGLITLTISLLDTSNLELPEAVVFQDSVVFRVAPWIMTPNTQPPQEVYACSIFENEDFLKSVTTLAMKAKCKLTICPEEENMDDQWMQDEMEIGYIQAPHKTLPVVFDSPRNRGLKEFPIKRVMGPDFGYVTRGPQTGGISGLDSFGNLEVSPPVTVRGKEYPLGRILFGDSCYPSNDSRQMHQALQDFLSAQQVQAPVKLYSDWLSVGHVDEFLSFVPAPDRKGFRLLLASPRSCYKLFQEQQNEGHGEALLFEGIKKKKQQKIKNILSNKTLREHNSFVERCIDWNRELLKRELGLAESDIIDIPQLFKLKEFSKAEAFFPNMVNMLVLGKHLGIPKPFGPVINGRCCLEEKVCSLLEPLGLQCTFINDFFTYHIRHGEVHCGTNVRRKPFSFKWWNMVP
Summary of the method: as §1

IC50 [1]: inactive
IC50 [2]: inactive
IC50 [3]: inactive
IC50 [4]: inactive
SMILES: COC1=C(Br)C(=O)c2ncccc2C1=O
